Series [1] has as its target T1, Amine oxidase [flavin-containing] B (Rattus norvegicus, UniProt P19643).
T1 sequence (P19643 whole entry): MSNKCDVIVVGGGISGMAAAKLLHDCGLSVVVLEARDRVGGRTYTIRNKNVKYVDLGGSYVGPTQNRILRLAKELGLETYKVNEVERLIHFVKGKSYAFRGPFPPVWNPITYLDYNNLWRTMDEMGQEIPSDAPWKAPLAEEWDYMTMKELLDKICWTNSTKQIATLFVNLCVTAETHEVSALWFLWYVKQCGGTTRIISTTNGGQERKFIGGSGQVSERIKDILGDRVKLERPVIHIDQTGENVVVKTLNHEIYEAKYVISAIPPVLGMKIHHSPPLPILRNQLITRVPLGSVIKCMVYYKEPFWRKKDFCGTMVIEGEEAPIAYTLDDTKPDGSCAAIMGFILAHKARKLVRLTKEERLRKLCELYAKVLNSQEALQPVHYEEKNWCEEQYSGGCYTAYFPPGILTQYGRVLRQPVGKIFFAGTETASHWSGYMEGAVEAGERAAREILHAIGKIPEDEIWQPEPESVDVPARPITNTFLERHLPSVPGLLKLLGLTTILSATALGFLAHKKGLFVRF
Kind of series: In vitro inhibitory concentration against Monoamine oxidase B of rat brain homogenates; value ranges from 11-52. It is filed as tissue-based.

In series [2] the target is T2, Butyrylcholinesterase (Equus caballus, UniProt Q9N1N9). Kind of series: In vitro inhibitory concentration against Butyrylcholinesterase of horse serum; value ranges from 0.16-0.41. In outline:
(§1)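 Ellman assay followed, with 200 µM butyrylthiocholine as substrate. Runs were in triplicate with four-point dose-response curves. IC50 and fiducial limits came from log concentration versus % inhibition.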

Series [3] addresses T3, Acetylcholinesterase (Homo sapiens, UniProt P22303). Kind of series: In vitro inhibitory concentration against purified Acetylcholinesterase of human erythrocytes; value ranges from 0.18-0.32.
Series [4] has as its target T4, Amine oxidase [flavin-containing] A (Rattus norvegicus, UniProt P21396).
T4 sequence (P21396 whole entry): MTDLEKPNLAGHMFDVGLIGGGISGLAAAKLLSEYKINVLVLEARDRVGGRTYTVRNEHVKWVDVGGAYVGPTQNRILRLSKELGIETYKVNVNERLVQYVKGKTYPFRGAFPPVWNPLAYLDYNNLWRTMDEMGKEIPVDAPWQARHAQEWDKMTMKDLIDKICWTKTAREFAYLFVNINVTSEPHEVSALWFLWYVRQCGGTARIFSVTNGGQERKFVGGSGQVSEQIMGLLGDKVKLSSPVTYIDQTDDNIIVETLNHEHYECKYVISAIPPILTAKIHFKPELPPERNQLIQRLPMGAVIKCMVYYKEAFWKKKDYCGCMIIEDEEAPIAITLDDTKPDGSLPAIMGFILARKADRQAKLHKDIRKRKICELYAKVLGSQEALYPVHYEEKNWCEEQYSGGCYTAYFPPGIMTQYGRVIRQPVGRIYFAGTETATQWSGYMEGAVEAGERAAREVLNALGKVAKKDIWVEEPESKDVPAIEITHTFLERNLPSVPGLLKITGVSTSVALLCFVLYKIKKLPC
Kind of series: In vitro inhibitory concentration against Monoamine oxidase A of rat brain homogenates; value ranges from 1.3-5.6. It is filed as tissue-based.

The nature of series [5]: Pseudo-first order rate constant for carbamoylation of ACHE at 40 (uM) concentration. It is filed as ADME. In outline:
(§2)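 Human erythrocyte AChE, Ellman method with 200 µM […] substrate, 0.1 M phosphate buffer pH 7.4, 37 °C. Progressive inhibition followed at 4–5 inhibitor concentrations. Pseudo-first-order carbamylation rate constants k_obs (min⁻¹) derived as per Bar-On et al. and reported ±SEM. Apparent bimolecular rate constant k_i calculated from these.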

Series [6] addresses T2, Butyrylcholinesterase. Kind of series: In vitro inhibitory concentration against Butyrylcholinesterase of horse serum; value ranges from 0.64-0.89.
Series [7] can be described thus: Pseudo-first order rate constant for carbamoylation of ACHE at 20 (uM) concentration. It is filed as ADME. In outline:
as §2

Series [8] can be described thus: Pseudo-first order rate constant for carbamoylation of ACHE at 50 (uM) concentration. It is filed as ADME. In outline: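 Human erythrocyte AChE, same Ellman conditions: 200 µM […], 60 min preincubation at 37 °C, 0.1 M phosphate pH 7.4. Progressive inhibition followed at 4-5 inhibitor concentrations. Pseudo-first-order k_obs (min⁻¹) derived per concentration; apparent bimolecular carbamylation constant k_i calculated from these.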

Series [9] deals with T4, Amine oxidase [flavin-containing] A. Kind of series: In vitro inhibitory concentration against Monoamine oxidase A of rat brain homogenates; value ranges from 8-43. It is filed as tissue-based.
Series [10] in a line: Pseudo-first order rate constant for carbamoylation of ACHE at 5 (uM) concentration. It is filed as ADME. In outline:
as §2

Series [11] concerns the target T3, Acetylcholinesterase. Kind of series: In vitro inhibitory concentration against purified Acetylcholinesterase of human erythrocytes; value ranges from 2.36-4.22.
The nature of series [12]: Bimolecular rate constant for carbamoylation of ACHE. It is filed as ADME. In outline: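 Human erythrocyte AChE preincubated with inhibitor at 37 °C in 0.1 M phosphate buffer, pH 7.4, under Ellman conditions with 200 µM […]. Pseudo-first-order rate constants (k_obs) for progressive inhibition were obtained at 4-5 inhibitor concentrations. The apparent bimolecular carbamylation constant k_i was calculated from these.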

The nature of series [13]: Pseudo-first order rate constant for carbamoylation of ACHE at 2.5(uM) concentration. It is filed as ADME. In outline: as §2
Series [14] in a line: Pseudo-first order rate constant for carbamoylation of ACHE at 10 (uM) concentration. It is filed as ADME. In outline:
as §2

The target of series [15] is T1, Amine oxidase [flavin-containing] B. Kind of series: In vitro inhibitory concentration against Monoamine oxidase B of rat brain homogenates; value ranges from 0.8-2.9. It is filed as tissue-based.
In series [16] the target is T3, Acetylcholinesterase. Kind of series: In vitro inhibitory concentration against purified Acetylcholinesterase of human erythrocytes; value ranges from 33.4-148.
The target of series [17] is T3, Acetylcholinesterase.
Series [18] deals with T2, Butyrylcholinesterase. Kind of series: In vitro inhibitory concentration against Butyrylcholinesterase of horse serum; value ranges from 0.70-0.92. In outline: as §1
In series [19] the target is T3, Acetylcholinesterase. Kind of series: In vitro inhibitory concentration against purified Acetylcholinesterase of human erythrocytes; value ranges from 7.33-61.5.
For series [20], the target named is T3, Acetylcholinesterase. The source holds these as a separate data set.
Series [21] has as its target T1, Amine oxidase [flavin-containing] B. Kind of series: In vitro inhibitory concentration against Monoamine oxidase B of rat brain homogenates. It is filed as tissue-based.
For series [22], the target named is T3, Acetylcholinesterase. Kind of series: In vitro inhibitory concentration against purified Acetylcholinesterase of human erythrocytes; value ranges from […]-[…].
Series [23] has as its target T2, Butyrylcholinesterase. Kind of series: In vitro inhibitory concentration against Butyrylcholinesterase of horse serum; value ranges from 7.65-13.2. In outline: as §1
In series [24] the target is T4, Amine oxidase [flavin-containing] A. Kind of series: In vitro inhibitory concentration against Monoamine oxidase A of rat brain homogenates 47-101. It is filed as tissue-based.
The target of series [25] is T2, Butyrylcholinesterase. Kind of series: In vitro inhibitory concentration against Butyrylcholinesterase of horse serum; value ranges from 0.038-0.064. In outline:
as §1

In series [26] the target is T3, Acetylcholinesterase. Kind of series: In vitro inhibitory concentration against purified Acetylcholinesterase of human erythrocytes; value ranges from 0.025-0.027.
Series [27] concerns the target T4, Amine oxidase [flavin-containing] A. Kind of series: In vitro inhibitory concentration against Monoamine oxidase A of rat brain homogenates; value ranges from 5.6-11.1. It is filed as tissue-based.
Series [28] shares this target. Kind of series: In vitro inhibitory concentration against Monoamine oxidase A of rat brain homogenates; value ranges from 260-420. It is filed as tissue-based.
For series [29], the target named is T1, Amine oxidase [flavin-containing] B. Kind of series: In vitro inhibitory concentration against Monoamine oxidase B of rat brain homogenates; value ranges from 590-900.
Series [30] has as its target T4, Amine oxidase [flavin-containing] A. Kind of series: biochemical. It is filed as tissue-based, Brain.
Series [31] deals with T2, Butyrylcholinesterase. Kind of series: In vitro inhibitory concentration against Butyrylcholinesterase of horse serum; value ranges from 0.76-4.2. In outline:
as §1

Series [32] has as its target T3, Acetylcholinesterase. Kind of series: In vitro inhibitory concentration against purified Acetylcholinesterase of human erythrocytes; value ranges from 8.99-49.4.
For series [33], the target named is T3, Acetylcholinesterase. Kind of series: In vitro inhibitory concentration against purified Acetylcholinesterase of human erythrocytes; value ranges from 0.49-0.58.

The structures appear in SMILES notation.

T2 sequence (Q9N1N9 whole entry): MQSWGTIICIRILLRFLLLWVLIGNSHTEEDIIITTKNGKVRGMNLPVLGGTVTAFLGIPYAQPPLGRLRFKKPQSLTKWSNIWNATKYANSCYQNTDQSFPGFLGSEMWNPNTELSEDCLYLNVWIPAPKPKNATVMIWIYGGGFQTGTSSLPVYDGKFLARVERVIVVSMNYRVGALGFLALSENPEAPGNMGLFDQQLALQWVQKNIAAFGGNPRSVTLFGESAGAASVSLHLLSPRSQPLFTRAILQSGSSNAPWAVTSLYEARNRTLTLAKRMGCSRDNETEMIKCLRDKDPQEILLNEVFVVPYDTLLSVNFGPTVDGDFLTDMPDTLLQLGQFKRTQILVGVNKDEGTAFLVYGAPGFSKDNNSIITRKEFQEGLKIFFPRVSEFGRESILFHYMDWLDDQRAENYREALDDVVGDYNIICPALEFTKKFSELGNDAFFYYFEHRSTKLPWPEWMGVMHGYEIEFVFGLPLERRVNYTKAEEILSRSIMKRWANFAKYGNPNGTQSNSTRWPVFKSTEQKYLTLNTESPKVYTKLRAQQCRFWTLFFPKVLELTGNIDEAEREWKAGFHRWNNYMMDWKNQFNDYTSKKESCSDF
T3 sequence (P22303 whole entry): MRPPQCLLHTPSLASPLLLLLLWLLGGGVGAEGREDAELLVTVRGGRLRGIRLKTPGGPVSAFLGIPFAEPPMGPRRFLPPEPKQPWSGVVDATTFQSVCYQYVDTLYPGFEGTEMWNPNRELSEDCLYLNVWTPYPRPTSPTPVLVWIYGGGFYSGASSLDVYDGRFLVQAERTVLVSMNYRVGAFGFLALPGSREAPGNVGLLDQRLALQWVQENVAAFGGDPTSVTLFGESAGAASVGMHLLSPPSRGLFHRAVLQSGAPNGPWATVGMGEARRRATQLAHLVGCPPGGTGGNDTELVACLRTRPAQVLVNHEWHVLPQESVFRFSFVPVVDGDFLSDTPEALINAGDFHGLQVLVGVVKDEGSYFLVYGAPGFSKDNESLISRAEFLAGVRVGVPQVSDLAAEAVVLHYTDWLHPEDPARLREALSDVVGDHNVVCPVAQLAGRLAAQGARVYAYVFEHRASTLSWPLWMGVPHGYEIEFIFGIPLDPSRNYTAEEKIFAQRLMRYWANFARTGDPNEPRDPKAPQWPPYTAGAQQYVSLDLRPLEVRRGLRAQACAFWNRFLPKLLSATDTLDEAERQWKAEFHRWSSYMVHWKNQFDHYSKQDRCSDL

For `C#CCNCCc1cccc(OC(=O)N(C)C)c1`, the IC50 was 24 µM in series [1], 0.21 µM on Butyrylcholinesterase [2], 0.22 µM against Acetylcholinesterase [3] and 2.7 µM in series [4].
Take `C#CCN(C)C(C)Cc1cccc(OC(=O)N(C)CCCCCC)c1` (stereo not given): the K obs turned out to be 55 min⁻¹ in series [5]; 30 min⁻¹ in series [7]; 63 min⁻¹ in series [8]; 15 min⁻¹ in [10]; 14 min⁻¹ in [13]; 23 min⁻¹ in series [14]. Besides, the half-inhibitory concentration (IC50) came to 0.72 µM against Butyrylcholinesterase [6], 20 µM in series [9], 3.06 µM at Acetylcholinesterase [11] and 1.5 µM in series [15]. In series [12], the “Bimolecular carbamoylation rate constant (ki)” value was determined as 17.25 M⁻¹ s⁻¹.
Molecule `CCN(C)C(=O)Oc1ccc2c(c1)CC(N)CC2` (stereo not given) came in with an IC50 against Acetylcholinesterase [16] of 79.6 µM.
With `C#CCN(C)C1CCc2c(OC(=O)N(C)CC)cccc21` (stereo not given), the IC50 on Acetylcholinesterase [17] is 14.9 µM; against Butyrylcholinesterase [18] it was 0.79 µM.
In the case of `CCNC(=O)Oc1ccc2c(c1)C(N)CC2` (stereo not given), on Acetylcholinesterase [19], the 50% inhibitory concentration (IC50) was determined as 17.7 µM.
For the molecule `CCN(C)C(=O)Oc1cccc2c1C(N)CC2` (stereo not given), the values for the concentration for half-maximal inhibition (IC50) (on Acetylcholinesterase [20]; in series [21]) were 10.5 µM and more than 1000 µM, respectively.
On to `COc1ccc(N(C)C(=O)Oc2ccc3c(c2)C(N)CC3)cc1` (stereo not given), for which the IC50 against Acetylcholinesterase [22] turned out to be 0.3 µM; at Butyrylcholinesterase [23] it was 9.91 µM.
In [24], `C#CCNC1CCc2ccc(OC(=O)NCCC)cc21` (stereo not given) had an IC50 of 69 µM.
As for `CCN(C)C(=O)Oc1cccc2c1CCC2N` (stereo not given), the IC50 was 0.054 µM against Butyrylcholinesterase [25], 0.026 µM against Acetylcholinesterase [26], 7.9 µM in [27] and more than 1000 µM in series [21].
For the molecule `C#CCN(C)C1CCc2cccc(OC(=O)N(C)C)c21` (stereo not given), the values for the half-maximal inhibitory concentration (IC50) in [28] and in series [29] were 330 µM and 730 µM, respectively.
For `CCN(C)C(=O)Oc1ccc2c(c1)C(N)CC2` (stereo not given), the IC50 in series [30] was 12.9 µM; on Butyrylcholinesterase [31], 1.9 µM; against Acetylcholinesterase [32] it was 19 µM; in series [21] it was more than 1000 µM.
Take `CCCCCCN(C)C(=O)Oc1ccc2c(c1)C(N)CC2` (stereo not given): on Acetylcholinesterase [33], the IC50 is 0.53 µM.

What is called IC50 is the midpoint of a concentration-inhibition curve.

These data come from ChEMBL document CHEMBL1135657, “Novel dual inhibitors of AChE and MAO derived from hydroxy aminoindan and phenethylamine as potential treatment for Alzheimer's disease” (J Med Chem, 2002).
